From ChEMBL document CHEMBL4196114 (ACS Med Chem Lett, 2018) come the findings set out here.

The subject of series [1] is Leishmania infantum. Put plainly: Antileishmanial activity against Leishmania infantum MHOM/TN/80/IPT1 promastigotes after 72 hrs by MTT assay. The class given is functional, organism-based. Particulars: MHOM/TN/80/IPT1, 72 h. Summed up:
(§1)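 Promastigotes grown in Schneider's medium with 10% FCS at 22 °C. Assay in RPMI with 10% FCS, 20 mM Hepes and 2 mM glutamine, 5×10⁶ parasites/mL, seven serial dilutions from DMSO stocks, 72 h at 22 °C. MTT added for 3 h, pellet lysed in SDS/DMF, A550 read against 650 nm reference. IC50 given as mean of separate duplicate experiments; amphotericin B as reference.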
(Tetrazolium assays rely on reduction of a dye to a coloured formazan, in cell work by metabolically active cells.)

For another series, the system named is Leishmania tropica. The series can be described thus: Antileishmanial activity against Leishmania tropica MHOM/IT/2012/ISS3130 promastigotes after 72 hrs by MTT assay. Particulars: MHOM/IT/2012/ISS3130, 72 h. It counts as functional, organism-based. Summed up:
as §1

The test system of another series is THP-1. Put plainly: Cytotoxicity against PMA-differentiated human THP1 cells after 72 hrs by MTT assay. Particulars: THP-1, 72 h. The class given is cell-based. Summed up: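 THP-1 cells at 5×10⁵ cells/mL, differentiated with 0.1 μM PMA for 48 h, then exposed to serial dilutions for 72 h. Viability read by MTT; IC50 for growth inhibition. Duplicate experiments, mean reported.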

Series [2] can be described thus: Selectivity index, ratio of IC50 for PMA-differentiated human THP1 cells to IC50 for Leishmania infantum MHOM/TN/80/IPT1 promastigotes. The class given is toxicity. Particulars: read-out: Ratio IC50.
Series [3] in a line: Selectivity index, ratio of IC50 for PMA-differentiated human THP1 cells to IC50 for Leishmania tropica MHOM/IT/2012/ISS3130 promastigotes. It counts as toxicity. Particulars: read-out: Ratio IC50.
Series [4] has as its system Leishmania infantum. The series can be described thus: Antileishmanial activity against amastigote stage of Leishmania infantum infected in PMA-differentiated human THP1 cells assessed as inhibition of parasite growth at 0.5 uM after 72 hrs by Giemsa staining based light microscopy relative to control. The class given is functional. Particulars: THP-1, 72 h. The gist of the method: (§2)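 THP-1 cells at 5×10⁵ cells/mL differentiated with 0.1 μM PMA for 48 h, then infected with metacyclic L. infantum promastigotes (1:10 macrophage:parasite) for 24 h. Washed monolayers exposed to compound for 72 h, methanol-fixed and Giemsa-stained. Percent infected macrophages versus untreated scored by light microscopy, and IC50 derived. Single-concentration values are means of two or three experiments, IC50 of two.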

For series [5], the system named is Leishmania infantum. Put plainly: Antileishmanial activity against amastigote stage of Leishmania infantum infected in PMA-differentiated human THP1 cells assessed as inhibition of parasite growth after 72 hrs by Giemsa staining based light microscopy. The class given is functional, organism-based. Particulars: THP-1, 72 h. The gist of the method:
as §2

Series [6] can be described thus: Selectivity index, ratio of IC50 for PMA-differentiated human THP1 cells to IC50 for amastigote stage of Leishmania infantum infected in PMA-differentiated human THP1 cells. It counts as toxicity. Particulars: read-out: Ratio IC50.

Each structure is given as a SMILES string. Some results are limits rather than exact numbers.

A word on the IC50: it is the concentration needed to halve the response being measured. For `CCN(CC)CCCC(C)Nc1c([N+](=O)[O-])cnc2cc(Cl)ccc12` (stereo unspecified), the values for the concentration for half-maximal inhibition (IC50) in the series with Leishmania infantum [1], with Leishmania tropica and in the series on THP-1 were 6490 nM, 2960 nM and over 110000 nM, respectively. Moreover, the selectivity ratio was over 16.9 in series [2] and over 37 in series [3].
For `N#Cc1ccc(-c2ccc(-c3ccc(CNCCCCCCCCNc4ccnc5ccccc45)cc3)s2)cc1`, the figures for the IC50 in the series with Leishmania infantum [1], in the series with Leishmania tropica and in the series on THP-1 were 350 nM, 300 nM and 1380 nM, respectively. Further, the selectivity ratio in series [2] turned out to be 4; in series [3] it was 4.6.
On the same counts, the results for `CN(CCCCCCCCNc1ccnc2ccccc12)Cc1ccc(-c2ccc(-c3ccc(C#N)cc3)s2)cc1` are 800 nM, 1060 nM, 3850 nM, 4.8 and 3.6.
In the case of `Fc1ccc2scc(-c3ccc(CNCCCCNc4ccnc5cc(Cl)ccc45)cc3)c2c1`, the concentration for half-maximal inhibition (IC50) was 1020 nM in the series with Leishmania infantum [1], 850 nM in the series on Leishmania tropica and 4280 nM in the series on THP-1. The selectivity ratio in series [2] was 4.2; in series [3], 5.
As to `c1ccc2c(NCCCCNCc3csc4ccccc34)ccnc2c1`, the results for the IC50 in the series on Leishmania infantum [1], with Leishmania tropica and with THP-1 were 640 nM, 680 nM and 3760 nM, respectively. Besides, the results for the selectivity ratio in series [2] and in series [3] were 5.8 and 5.5, respectively.
As a reminder, the inhibition is the change of the read-out against control, counted positive when it falls. Regarding `Fc1ccc2scc(CNCCCCNc3ccnc4cc(Cl)ccc34)c2c1`, the IC50 in the series on Leishmania infantum [1] is 510 nM; in the series with Leishmania tropica, 500 nM; with THP-1 it was 1910 nM; in the series on Leishmania infantum [5] it was over 1000 nM. The selectivity ratio was 3.8 in series [2], 3.8 in series [3] and under 1.91 in series [6]. The inhibition at 0.5 µM with Leishmania infantum [4] turned out to be 26.4%.
Turning to `N#Cc1ccc(-c2ccc(-c3ccc(CNCCCCNc4ccnc5ccccc45)cc3)s2)cc1`, the IC50 with Leishmania infantum [1] was found to be 1220 nM; in the series on Leishmania tropica, 1540 nM; in the series on THP-1 it was 2800 nM. Further, the selectivity ratio came to 2.3 in series [2] and 1.8 in series [3].
The matching figures for `N#Cc1ccc(-c2ccc(-c3ccc(CNCCCCCNc4ccnc5cc(Cl)ccc45)cc3)s2)cc1`: 5420 nM, 7110 nM, 8100 nM, 1.5 and 1.1.
Consider `C[C@@H]1[C@H](O)[C@@H](C)/C=C/C=C/C=C/C=C/C=C/C=C/C=C/[C@H](O[C@@H]2O[C@H](C)[C@@H](O)[C@H](N)[C@@H]2O)C[C@@H]2O[C@](O)(C[C@@H](O)C[C@@H](O)[C@H](O)CC[C@@H](O)C[C@@H](O)CC(=O)O[C@H]1C)C[C@H](O)[C@H]2C(=O)O` [AMPHOTERICIN B], for which the IC50 in the series on Leishmania infantum [1] was 130 nM; in the series with Leishmania tropica it was 140 nM; in the series on THP-1 it was over 10800 nM; in the series on Leishmania infantum [5] it was 210 nM. Also, the selectivity ratio in series [2] is over 83.1; in series [3] it was over 77.1; in series [6], over 51.4. In the series with Leishmania infantum [4], the inhibition at 0.5 µM turned out to be 95.5%.
As for `N#Cc1ccc2c(CNCCCCNc3ccnc4cc(Cl)ccc34)csc2c1`, the IC50 with Leishmania infantum [1] worked out at 1230 nM; in the series on Leishmania tropica, 1240 nM; with THP-1 it was 4250 nM; in the series on Leishmania infantum [5], 1290 nM. Besides, the selectivity ratio in series [2] worked out at 3.4; in series [3], 3.4; in series [6] it was 3.29. Besides, the inhibition at 0.5 µM in the series with Leishmania infantum [4] is 38.9%.
`O=[N+]([O-])c1cnc2cc(Cl)ccc2c1NCCCNCC12CC3CC(CC(C3)C1)C2`: the half-inhibitory concentration (IC50) in the series with Leishmania infantum [1] was found to be 1910 nM; in the series with Leishmania tropica it was 2240 nM; in the series with THP-1, 12600 nM. Moreover, the selectivity ratio in series [2] is 6.6; in series [3] it was 5.6.
On to `CCN(CC)CCCNc1ccnc2c1CCCC2`, for which the half-inhibitory concentration (IC50) in the series on Leishmania infantum [1], in the series on Leishmania tropica and with THP-1 was over 76500 nM throughout. The selectivity ratio in series [2] and in series [3] was over 1 in each case.
In the case of `Clc1ccc2c(NCCCCCNCCC34CC5CC(CC(C5)C3)C4)ccnc2c1`, the half-maximal inhibitory concentration (IC50) stood at 730 nM with Leishmania infantum [1], 660 nM in the series with Leishmania tropica and 1810 nM in the series on THP-1. Further, the selectivity ratio in series [2] came to 2.5; in series [3], 2.7.
With `CC(CCCNCc1ccc(-c2csc3ccc(C#N)cc23)cc1)Nc1ccnc2ccccc12` (stereo unspecified), the IC50 turned out to be 1550 nM in the series with Leishmania infantum [1], 1220 nM in the series on Leishmania tropica, 2790 nM in the series with THP-1 and 790 nM in the series with Leishmania infantum [5]. The values for the selectivity ratio in series [2], in series [3] and in series [6] were 1.8, 2.3 and 3.51, respectively. Moreover, the inhibition at 0.5 µM with Leishmania infantum [4] worked out at 42.2%.
Turning to `N#Cc1ccc(-c2ccc(-c3ccc(CNCCCCCCCCNc4ccnc5c4CCCC5)cc3)s2)cc1`, the half-inhibitory concentration (IC50) with Leishmania infantum [1] is 720 nM; with Leishmania tropica it was 750 nM; in the series with THP-1, 2310 nM; in the series with Leishmania infantum [5] it was over 1000 nM. The selectivity ratio was 3.2 in series [2], 3.1 in series [3] and under 2.31 in series [6]. Also, the inhibition at 0.5 µM with Leishmania infantum [4] is 29.6%.
Turning to `CC(CCNCCC12CC3CC(CC(C3)C1)C2)Nc1ccnc2ccccc12` (stereo unspecified), the IC50 in the series on Leishmania infantum [1] worked out at 2400 nM; with Leishmania tropica, 2350 nM; in the series with THP-1, 4900 nM. For the same molecule, the selectivity ratio came out at 2 in series [2] and 2.1 in series [3].
With `CCN(CC)CCCC(C)Nc1c(N)cnc2cc(Cl)ccc12` (stereo unspecified), the results for the concentration for half-maximal inhibition (IC50) with Leishmania infantum [1], in the series with Leishmania tropica and in the series with THP-1 were 16600 nM, 6630 nM and over 59700 nM, respectively. The selectivity ratio is over 3.6 in series [2] and over 9 in series [3].
As for `CC(CCN(C)CCC12CC3CC(CC(C3)C1)C2)Nc1ccnc2cc(Cl)ccc12` (stereo unspecified), the IC50 with Leishmania infantum [1] came to 2460 nM; in the series on Leishmania tropica, 1840 nM; with THP-1, 3290 nM; with Leishmania infantum [5], 1910 nM. The values for the selectivity ratio in series [2], in series [3] and in series [6] were 1.3, 1.8 and 1.72, respectively. The inhibition at 0.5 µM in the series with Leishmania infantum [4] is 29.6%.
For the molecule `N#Cc1ccc(-c2ccc(-c3ccc(CNCCCCNc4ccnc5cc(Cl)ccc45)cc3)s2)cc1`, the 50% inhibitory concentration (IC50) with Leishmania infantum [1] came out at 2300 nM; in the series with Leishmania tropica it was 1940 nM; in the series with THP-1, 5010 nM. Also, the values for the selectivity ratio in series [2] and in series [3] were 2.2 and 2.6, respectively.
Take `Fc1ccc2scc(-c3ccc(CNCCCNc4ccnc5ccccc45)cc3)c2c1`: the 50% inhibitory concentration (IC50) in the series on Leishmania infantum [1] was 1030 nM; in the series with Leishmania tropica, 810 nM; in the series with THP-1, 2310 nM. Moreover, the selectivity ratio in series [2] amounted to 2.2; in series [3] it was 2.8.
Take `CC(CCCNCc1ccc(-c2csc3ccc(F)cc23)cc1)Nc1ccnc2cc(Cl)ccc12` (stereo unspecified): the 50% inhibitory concentration (IC50) was 980 nM in the series with Leishmania infantum [1], 910 nM in the series on Leishmania tropica, 2440 nM in the series with THP-1 and 730 nM in the series on Leishmania infantum [5]. Further, the selectivity ratio worked out at 2.5 in series [2], 2.7 in series [3] and 3.34 in series [6]. The inhibition at 0.5 µM with Leishmania infantum [4] worked out at 36.9%.
In the case of `Nc1cnc2cc(Cl)ccc2c1NCCCNCC12CC3CC(CC(C3)C1)C2`, the results for the 50% inhibitory concentration (IC50) with Leishmania infantum [1], in the series with Leishmania tropica and with THP-1 were 1770 nM, 1300 nM and 6390 nM, respectively. The results for the selectivity ratio in series [2] and in series [3] were 3.6 and 4.9, respectively.
The matching figures for `CN(CCCCCCCCNc1ccnc2c1CCCC2)Cc1ccc(-c2ccc(-c3ccc(C#N)cc3)s2)cc1`: 830 nM, 800 nM, 3680 nM, 4.4 and 4.6.
On the same counts, the results for `Fc1ccc2scc(C#CCNCCCCNc3ccnc4ccccc34)c2c1` are 1020 nM, 1370 nM, 7110 nM, 7 and 5.2.
Regarding `CCN(CC)CCCNc1c([N+](=O)[O-])cnc2cc(Cl)ccc12`, the IC50 was found to be 8670 nM in the series with Leishmania infantum [1], 2770 nM in the series with Leishmania tropica and 23700 nM in the series with THP-1. Also, the selectivity ratio in series [2] worked out at 2.7; in series [3] it was 8.5.
Take `CCN(CC)CCCNc1c(N)cnc2cc(Cl)ccc12`: the IC50 is 16600 nM in the series with Leishmania infantum [1], 9350 nM in the series with Leishmania tropica and over 65200 nM in the series with THP-1. Also, the selectivity ratio was over 3.9 in series [2] and over 7 in series [3].
As to `CCN(CC)CCCC(C)Nc1ccnc2c1CCCC2` (stereo unspecified), the half-maximal inhibitory concentration (IC50) with Leishmania infantum [1], with Leishmania tropica and with THP-1 was over 69100 nM in each case. In addition, the selectivity ratio in series [2] and in series [3] was over 1 in each case.
